We go through one compound from ChEMBL document CHEMBL4414545, “Beta-Glucuronidase Catalyzes Deconjugation and Activation of Curcumin-Glucuronide in Bone” (J Nat Prod, 2019).

The subject of series [1] is RAW264.7. The experiment in a line: Inhibition of RANKL-induced osteoclastogenesis in murine RAW264.7 cells assessed as formation of TRAP positive multinucleated osteoclasts at 30 uM pretreated for 4 hrs followed by RANKL addition measured after 72 hrs. To be noted: Mus musculus. The series is classed as functional, cell-based. The method in brief:
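RAW 264.7 cells, used within 10 passages, were seeded at 5×10^3/well in DMEM with 10% FBS and allowed to adhere overnight at 37°C. Cells were pretreated 4 h with aglycone curcumin or curcumin-glucuronide, then given RANKL (50 ng/mL final) for 72 h. TRAP-positive multinucleated osteoclasts were counted, n=4/group.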

For series [2], the target named is T1, Beta-glucuronidase (Mus musculus, UniProt P12265).
T1 sequence (P12265 whole entry): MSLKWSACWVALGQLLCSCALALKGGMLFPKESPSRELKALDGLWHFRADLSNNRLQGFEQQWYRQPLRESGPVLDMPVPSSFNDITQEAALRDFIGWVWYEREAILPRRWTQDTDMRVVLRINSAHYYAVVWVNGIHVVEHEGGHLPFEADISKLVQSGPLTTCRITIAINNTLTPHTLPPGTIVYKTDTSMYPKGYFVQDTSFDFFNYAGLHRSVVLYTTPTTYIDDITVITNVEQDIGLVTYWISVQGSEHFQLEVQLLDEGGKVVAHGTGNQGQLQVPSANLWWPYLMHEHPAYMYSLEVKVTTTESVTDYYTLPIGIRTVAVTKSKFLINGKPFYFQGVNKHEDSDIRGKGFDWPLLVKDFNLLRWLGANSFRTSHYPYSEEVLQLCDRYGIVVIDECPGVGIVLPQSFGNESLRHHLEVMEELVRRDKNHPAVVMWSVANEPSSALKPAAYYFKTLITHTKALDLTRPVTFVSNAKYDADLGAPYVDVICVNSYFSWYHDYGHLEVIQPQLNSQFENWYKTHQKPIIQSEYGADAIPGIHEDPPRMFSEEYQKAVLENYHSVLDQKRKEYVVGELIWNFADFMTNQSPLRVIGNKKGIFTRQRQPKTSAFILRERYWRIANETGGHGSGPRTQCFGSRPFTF
The experiment in a line: Prodrug conversion in C57BL/6J mouse bone marrow assessed as beta-glucuronidase mediated stabilization of aglycone curcumin at 0.5 uM administered via oral gavage incubated for 30 mins followed by resuspension in sodium acetate buffer at pH 5 measured after 2 hrs in presence of saccharolactone by LC-MS analysis. To be noted: in vivo, pH 5, 0.5 µM. The series is classed as ADME.

Series [3] deals with T2, Beta-glucuronidase (Homo sapiens, UniProt P08236).
T2 sequence (P08236 whole entry): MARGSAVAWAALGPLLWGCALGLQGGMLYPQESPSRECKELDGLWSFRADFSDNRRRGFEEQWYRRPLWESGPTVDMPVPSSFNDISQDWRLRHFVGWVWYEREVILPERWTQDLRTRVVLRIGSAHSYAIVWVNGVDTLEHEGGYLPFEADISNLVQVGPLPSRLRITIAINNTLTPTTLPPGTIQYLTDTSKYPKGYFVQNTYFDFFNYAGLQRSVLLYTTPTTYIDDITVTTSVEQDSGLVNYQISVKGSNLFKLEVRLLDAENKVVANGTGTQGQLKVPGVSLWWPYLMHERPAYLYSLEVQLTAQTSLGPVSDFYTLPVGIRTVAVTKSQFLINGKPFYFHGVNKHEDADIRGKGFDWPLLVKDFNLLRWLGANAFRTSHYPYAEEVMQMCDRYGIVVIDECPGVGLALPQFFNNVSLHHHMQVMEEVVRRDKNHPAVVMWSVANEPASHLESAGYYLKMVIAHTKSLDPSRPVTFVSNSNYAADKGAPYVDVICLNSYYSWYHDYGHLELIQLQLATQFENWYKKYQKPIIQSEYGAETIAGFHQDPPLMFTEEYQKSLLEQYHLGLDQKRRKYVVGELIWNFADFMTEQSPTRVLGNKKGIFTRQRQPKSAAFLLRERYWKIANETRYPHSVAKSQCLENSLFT
The experiment in a line: Prodrug conversion assessed as recombinant human C-terminal His6-tagged beta-glucuronidase mediated curcumin-glucuronide hydrolysis incubated for 24 hrs by LC-MS analysis. In kind it is ADME. As to conditions: isolated protein. In outline: (§1)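 Recombinant human GUSB or α-klotho, 5 μg/mL (15 nM or 45 nM active enzyme), was incubated with curcumin-glucuronide (459 nM) for 24 h at 37°C at pH 5 in enzyme-optimized buffer. Reactions were stopped with HCl and extracted by HLB. Remaining glucuronide and formed aglycone were measured by LC/MS and expressed as % of enzyme-free control, n=3/group.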

Series [4] deals with T3, Klotho (Homo sapiens, UniProt Q9UEF7).
T3 sequence (Q9UEF7 whole entry): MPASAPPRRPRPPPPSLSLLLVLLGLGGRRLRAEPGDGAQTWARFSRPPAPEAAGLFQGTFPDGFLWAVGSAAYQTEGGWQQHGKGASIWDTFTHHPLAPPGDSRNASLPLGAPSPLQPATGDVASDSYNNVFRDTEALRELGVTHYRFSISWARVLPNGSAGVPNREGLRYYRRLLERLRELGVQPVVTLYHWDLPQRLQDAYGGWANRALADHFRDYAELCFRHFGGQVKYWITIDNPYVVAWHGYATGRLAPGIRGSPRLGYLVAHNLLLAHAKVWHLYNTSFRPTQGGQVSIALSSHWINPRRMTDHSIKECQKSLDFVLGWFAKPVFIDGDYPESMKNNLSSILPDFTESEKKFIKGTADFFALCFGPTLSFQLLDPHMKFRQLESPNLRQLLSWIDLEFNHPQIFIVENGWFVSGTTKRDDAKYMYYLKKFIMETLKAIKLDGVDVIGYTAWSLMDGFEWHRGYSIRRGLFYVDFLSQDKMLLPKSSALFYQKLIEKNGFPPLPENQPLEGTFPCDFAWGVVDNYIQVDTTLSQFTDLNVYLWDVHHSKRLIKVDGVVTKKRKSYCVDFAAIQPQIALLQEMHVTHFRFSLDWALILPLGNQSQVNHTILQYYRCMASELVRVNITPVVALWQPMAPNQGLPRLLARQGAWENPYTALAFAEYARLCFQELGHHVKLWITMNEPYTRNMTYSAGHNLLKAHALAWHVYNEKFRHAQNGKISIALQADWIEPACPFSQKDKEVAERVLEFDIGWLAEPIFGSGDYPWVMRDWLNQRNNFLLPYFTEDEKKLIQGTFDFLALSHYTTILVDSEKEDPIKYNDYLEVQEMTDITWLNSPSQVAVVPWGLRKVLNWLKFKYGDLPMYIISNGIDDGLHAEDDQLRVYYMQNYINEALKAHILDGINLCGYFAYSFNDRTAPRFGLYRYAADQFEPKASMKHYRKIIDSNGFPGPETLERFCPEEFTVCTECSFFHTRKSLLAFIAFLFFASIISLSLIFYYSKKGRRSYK
The experiment in a line: Prodrug conversion assessed as recombinant human alpha-klotho mediated curcumin-glucuronide hydrolysis incubated for 24 hrs by LC-MS analysis. In kind it is ADME. The method in brief:
as §1

Each structure is given as a SMILES string. Activity calls are given as the source filed them. No cut-off for these calls is given here.

As to `COc1cc(/C=C/C(=O)CC(=O)/C=C/c2ccc(O[C@@H]3O[C@H](C(=O)O)[C@@H](O)[C@H](O)[C@H]3O)c(OC)c2)ccc1O`, the inhibition result in series [1] was “inactive”. Moreover, the Drug metabolism result is reported as “Metabolite_Detected” in series [2], above 99% in series [3] and 75% in series [4].
